Experimental data: ChEMBL document CHEMBL1157579, “Discovery of potent sulfonamide P4-capped ketoamide second generation inhibitors of hepatitis C virus NS3 serine protease with favorable pharmacokinetic profiles in preclinical species” (Bioorg Med Chem, 2010)

Experiments:
[1] = Inhibition of HCV NS4A-tethered single chain NS3 serine protease assessed as Ac-DTEDVVP(Nva)- O-PAP substrate hydrolysis by spectrophotometric assay; design: species or system Hepacivirus hominis
Summary of the method: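 Ki* reported for a single P1 diastereomer, within twofold at 95% confidence limit.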

Hepatitis C virus = assay: Antiviral activity against Hepatitis C virus genotype 1 by replicon assay; type: functional, organism-based, Hepacivirus hominis
[2] = AUC (0 to 6 hrs) in rat at 10 mg/kg, po; type: ADME, organism-based; design: time < 6 hr, dose 10 mg/kg, route oral; details: plasma
[3] = AUC (0 to 6 hrs) in dog at 2 mg/kg, po; type: ADME, organism-based, Canis lupus familiaris; design: time < 6 hr, dose 2 mg/kg, route oral; details: plasma
[4] = Selectivity index, ratio of Ki for HNE to Ki for NS4A-tethered single chain NS3 serine protease
Summary of the method: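 Compounds tested against human neutrophil elastase as a counter-protease; selectivity expressed as HNE Ki divided by HCV NS3 protease Ki.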

[5] = AUC (0 to 6 hrs) in monkey at 10 mg/kg, po; type: ADME, organism-based, Macaca mulatta; design: time < 6 hr, dose 10 mg/kg, route oral; details: rhesus monkey, plasma
[6] = AUC (0 to 6 hrs) in dog at 3 mg/kg, po; type: ADME, organism-based, Canis lupus familiaris; design: time < 6 hr, dose 3 mg/kg, route oral; details: plasma

| Ki [1] [nM] | EC90 (Hepatitis C virus) [nM] | AUC(0-t) at 6 h [2] [µM·h] | AUC(0-t) at 6 h [3] [µM·h] | Ratio Ki [4] | AUC(0-t) at 6 h [5] [µM·h] | AUC(0-t) at 6 h [6] [µM·h] | SMILES |
| --- | --- | --- | --- | --- | --- | --- | --- |
| 2.8 | 45 | 0.1 | 0.2 |  |  |  | CCC[C@H](NC(=O)[C@@H]1[C@@H]2[C@H](CN1C(=O)[C@@H](NC(=O)NC1(CS(=O)(=O)N(C)C(C)(C)CF)CCCCC1)C(C)(C)C)C2(C)C)C(=O)C(=O)NC1CC1 |
| 15 | 300 |  |  | 58 |  |  | CCC[C@H](NC(=O)[C@@H]1[C@@H]2[C@H](CN1C(=O)[C@@H](NC(=O)NC1(CS(=O)(=O)NC)CCCCC1)C(C)(C)C)C2(C)C)C(=O)C(=O)NC1CC1 |
| 15 | 60 | 2.2 | 1.4 | 113 |  |  | CN(C1CC1)S(=O)(=O)CC1(NC(=O)N[C@H](C(=O)N2C[C@H]3[C@@H]([C@H]2C(=O)N[C@@H](CC2CC2)C(=O)C(=O)NC2CC2)C3(C)C)C(C)(C)C)CCCCC1 |
| 4 | 55 |  | 0.1 | 20 |  |  | C#CCCC(NC(=O)[C@@H]1[C@@H]2[C@H](CN1C(=O)[C@@H](NC(=O)N[C@H](C(=O)C1CC1)C1CCCCC1)C(C)(C)C)C2(C)C)C(=O)C(=O)NC1CC1 (stereo partly drawn) |
| 8 | 55 | 0.6 | 0.2 | 36 |  |  | CCC[C@H](NC(=O)[C@@H]1[C@@H]2[C@H](CN1C(=O)[C@@H](NC(=O)NC1(CS(=O)(=O)N(C)C(C)(C)C)CCCCC1)C(C)(C)C)C2(C)C)C(=O)C(=O)NC1CC1 |
| 9 | 65 | 1.5 | 0.5 | 64 | 0.1 |  | CCC[C@H](NC(=O)[C@@H]1[C@@H]2[C@H](CN1C(=O)[C@@H](NC(=O)NC1(CS(=O)(=O)N(C)CC)CCCCC1)C(C)(C)C)C2(C)C)C(=O)C(=O)NC1CC1 |
| 8 | 55 | 1.8 | 6.9 | 82 | 3.3 |  | CCC[C@H](NC(=O)[C@@H]1[C@@H]2[C@H](CN1C(=O)[C@@H](NC(=O)NC1(CS(=O)(=O)N(C)C3CC3)CCCCC1)C(C)(C)C)C2(C)C)C(=O)C(=O)NC1CC1 |
| 14 |  | 0.1 |  |  | 0.3 | 3.1 | CC(C)(C)NC(=O)N[C@H](C(=O)N1C[C@H]2[C@@H]([C@H]1C(=O)NC(CC1CCC1)C(=O)C(N)=O)C2(C)C)C(C)(C)C (stereo partly drawn) [BOCEPREVIR] |
| 6 | 55 | 0.6 | 6.1 | 82 | 0.1 |  | CCC[C@H](NC(=O)[C@@H]1[C@@H]2[C@H](CN1C(=O)[C@@H](NC(=O)NC1(CS(=O)(=O)N(C)C)CCCCC1)C(C)(C)C)C2(C)C)C(=O)C(=O)NC1CC1 |
| 9 | 135 |  |  |  |  |  | CCC[C@H](NC(=O)[C@@H]1[C@@H]2[C@H](CN1C(=O)[C@@H](NC(=O)NC1(CS(=O)(=O)N(C)CC3CC3)CCCCC1)C(C)(C)C)C2(C)C)C(=O)C(=O)NC1CC1 |
| 11 | 105 |  |  | 959 |  |  | CCCC[C@H](NC(=O)[C@@H]1[C@@H]2[C@H](CN1C(=O)[C@@H](NC(=O)NC1(CS(=O)(=O)N(C)C3CC3)CCCCC1)C(C)(C)C)C2(C)C)C(=O)C(=O)NC1CC1 |
| 7 | 70 | 0.9 | 0.2 | 97 |  |  | CCC[C@H](NC(=O)[C@@H]1[C@@H]2[C@H](CN1C(=O)[C@@H](NC(=O)NC1(CS(=O)(=O)N(C)C(C)C)CCCCC1)C(C)(C)C)C2(C)C)C(=O)C(=O)NC1CC1 |
| 8 | 45 | 0.3 | 0.3 | 135 |  |  | CCC[C@H](NC(=O)[C@@H]1[C@@H]2[C@H](CN1C(=O)[C@@H](NC(=O)NC1(CS(=O)(=O)N3CCOCC3)CCCCC1)C(C)(C)C)C2(C)C)C(=O)C(=O)NC1CC1 |
| 2 | 85 | 0.6 | 0.1 |  |  |  | CCC[C@H](NC(=O)C1[C@@H]2[C@H](CN1C(=O)[C@@H](NC(=O)NC1([C@@H](C)S(=O)(=O)N(C)C)CCCCC1)C(C)(C)C)C2(C)C)C(=O)C(=O)NC1CC1 (stereo partly drawn) |
| 6 | 75 | 0.9 | 4 | 2480 | 5.4 |  | CN(C1CC1)S(=O)(=O)CC1(NC(=O)N[C@H](C(=O)N2CC3C([C@H]2C(=O)N[C@@H](CCC2CC2)C(=O)C(=O)NC2CC2)C3(C)C)C(C)(C)C)CCCCC1 (single isomer, unassigned) |
| 22 |  |  |  |  |  |  | CCC[C@H](NC(=O)[C@@H]1[C@@H]2[C@H](CN1C(=O)[C@@H](NC(=O)NC1([C@H](C)S(=O)(=O)N(C)C)CCCCC1)C(C)(C)C)C2(C)C)C(=O)C(=O)NC1CC1 |
| 7 | 80 | 0.8 | 0.8 |  |  |  | CCC[C@H](NC(=O)[C@@H]1[C@@H]2[C@H](CN1C(=O)[C@@H](NC(=O)NC1(CS(=O)(=O)N3CCC3)CCCCC1)C(C)(C)C)C2(C)C)C(=O)C(=O)NC1CC1 |
| 49 | 20 |  |  | 55 | 0.05 |  | CC(C)(C)[C@H](NC(=O)NC1(C(=O)OCc2ccccc2)CCCCC1)C(=O)N1C[C@H]2[C@@H]([C@H]1C(=O)NC(CC1CC1)C(=O)C(N)=O)C2(C)C (stereo partly drawn) |
| 7 | 90 | 0.3 | 0.2 |  |  |  | CCC[C@H](NC(=O)[C@@H]1[C@@H]2[C@H](CN1C(=O)[C@@H](NC(=O)NC1(CS(=O)(=O)N(C)C3CCC3)CCCCC1)C(C)(C)C)C2(C)C)C(=O)C(=O)NC1CC1 |
| 6 | 100 | 1.7 | 0.5 |  |  |  | CCC[C@H](NC(=O)[C@@H]1[C@@H]2[C@H](CN1C(=O)[C@@H](NC(=O)NC1(CS(=O)(=O)N(C(C)C)C3CC3)CCCCC1)C(C)(C)C)C2(C)C)C(=O)C(=O)NC1CC1 |
| 4 | 20 | 0.1 |  | 340 |  |  | CCC[C@H](NC(=O)[C@@H]1[C@@H]2[C@H](CN1C(=O)[C@@H](NC(=O)NC1([C@@H]3CCN(C)S3(=O)=O)CCCCC1)C(C)(C)C)C2(C)C)C(=O)C(=O)NC1CC1 |
| 5 | 65 | 1 | 7.9 | 131 |  |  | CCC[C@H](NC(=O)[C@@H]1[C@@H]2[C@H](CN1C(=O)[C@@H](NC(=O)NC1(CS(=O)(=O)N(CC)C3CC3)CCCCC1)C(C)(C)C)C2(C)C)C(=O)C(=O)NC1CC1 |
| 4 | 20 | 0.1 |  | 340 |  |  | CCC[C@H](NC(=O)[C@@H]1[C@@H]2[C@H](CN1C(=O)[C@@H](NC(=O)NC1(C3CCN(C4CC4)S3(=O)=O)CCCCC1)C(C)(C)C)C2(C)C)C(=O)C(=O)NC1CC1 (single isomer, unassigned) |
